From ChEMBL document CHEMBL3769317, “Aminothiazoles as Potent and Selective Sirt2 Inhibitors: A Structure-Activity Relationship Study” (J Med Chem, 2016)

Experiments:
[1] = target: T1, NAD-dependent protein deacetylase sirtuin-1 (Homo sapiens) (UniProt Q96EB6); experiment: Inhibition of GST-tagged human SIRT1 (133 to 747 amino acids) using ZMAL as substrate at 200 uM after 4 hrs by fluorescence-based microplate reader method
T1 sequence (whole entry): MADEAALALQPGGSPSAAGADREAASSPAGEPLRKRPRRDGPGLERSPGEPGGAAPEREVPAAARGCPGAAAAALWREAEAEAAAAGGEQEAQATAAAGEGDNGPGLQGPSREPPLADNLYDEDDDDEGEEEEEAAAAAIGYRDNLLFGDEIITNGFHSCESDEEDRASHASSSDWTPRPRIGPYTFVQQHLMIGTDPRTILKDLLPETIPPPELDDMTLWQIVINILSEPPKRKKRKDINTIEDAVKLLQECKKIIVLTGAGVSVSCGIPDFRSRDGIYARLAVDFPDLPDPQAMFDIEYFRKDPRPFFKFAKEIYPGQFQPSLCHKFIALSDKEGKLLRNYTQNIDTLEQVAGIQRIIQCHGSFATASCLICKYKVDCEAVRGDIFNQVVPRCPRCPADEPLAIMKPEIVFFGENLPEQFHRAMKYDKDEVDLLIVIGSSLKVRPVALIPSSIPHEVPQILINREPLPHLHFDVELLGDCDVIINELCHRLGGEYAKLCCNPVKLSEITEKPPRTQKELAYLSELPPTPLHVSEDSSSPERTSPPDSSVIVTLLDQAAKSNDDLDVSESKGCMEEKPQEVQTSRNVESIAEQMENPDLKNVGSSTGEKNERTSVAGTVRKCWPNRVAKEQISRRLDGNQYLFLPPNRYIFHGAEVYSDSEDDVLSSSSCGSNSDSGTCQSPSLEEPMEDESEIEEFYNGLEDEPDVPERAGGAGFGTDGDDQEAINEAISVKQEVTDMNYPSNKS

[2] = target: T2, NAD-dependent protein deacetylase sirtuin-2 (Homo sapiens, UniProt Q8IXJ6); experiment: Inhibition of N-terminal his6-tagged human SIRT2 (25 to 389 amino acids) using ZMAL as substrate after 4 hrs by fluorescence-based microplate reader method
T2 sequence (Q8IXJ6 whole entry): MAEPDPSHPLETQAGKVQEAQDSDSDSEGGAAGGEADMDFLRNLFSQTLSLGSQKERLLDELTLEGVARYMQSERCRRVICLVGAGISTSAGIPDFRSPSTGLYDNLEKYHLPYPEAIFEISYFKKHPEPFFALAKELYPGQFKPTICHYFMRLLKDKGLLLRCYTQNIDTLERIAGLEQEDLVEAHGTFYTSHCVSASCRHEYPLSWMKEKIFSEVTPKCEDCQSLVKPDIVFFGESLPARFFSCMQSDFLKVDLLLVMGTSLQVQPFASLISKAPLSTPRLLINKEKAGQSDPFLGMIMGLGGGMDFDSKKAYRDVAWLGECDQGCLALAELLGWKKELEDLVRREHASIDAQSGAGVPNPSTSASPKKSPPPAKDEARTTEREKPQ

[3] = target: T3, NAD-dependent protein deacetylase sirtuin-2 (Homo sapiens) (UniProt Q8IXJ6); experiment: Inhibition of N-terminal his6-tagged human SIRT2 (25 to 389 amino acids) using ZMAL as substrate at 50 uM after 4 hrs by fluorescence-based microplate reader method
T3 sequence (whole entry): T2 sequence (Q8IXJ6 whole entry)
In short: (§1)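 Fluorogenic deacetylation assay: hSirt1 133-747 or hSirt2 25-389 in 50 mM Tris, 137 mM NaCl, 2.7 mM KCl, pH 8.0, with NAD+ 500 µM and ZMAL (Cbz-Lys(acetyl)-AMC) 10,5 µM final, inhibitor in DMSO (5% v/v final). Control conversion kept near 15-30%. 4 h at 37 °C, then trypsin/nicotinamide stop for 20 min at 37 °C. Fluorescence read at 390/460 nm. % inhibition taken against no-inhibitor controls. At least duplicates.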

[4] = target: T3, NAD-dependent protein deacetylase sirtuin-2 (Homo sapiens); experiment: Inhibition of N-terminal his6-tagged human SIRT2 (25 to 389 amino acids) using ZMAL as substrate at 500 uM after 4 hrs by fluorescence-based microplate reader method; in short: as §1
[5] = target: T3, NAD-dependent protein deacetylase sirtuin-2 (Homo sapiens); experiment: Inhibition of N-terminal his6-tagged human SIRT2 (25 to 389 amino acids) using ZMAL as substrate at 10 uM after 4 hrs by fluorescence-based microplate reader method; in short: as §1
[6] = target: T3, NAD-dependent protein deacetylase sirtuin-2 (Homo sapiens); experiment: Inhibition of N-terminal his6-tagged human SIRT2 (25 to 389 amino acids) using ZMAL as substrate at 250 uM after 4 hrs by fluorescence-based microplate reader method; in short: as §1

| Compound | inhibition [1] | IC50 [2] | inhibition [3] | further results |
| --- | --- | --- | --- | --- |
| CCc1cc(CC)nc(SC(C)C(=O)Nc2ncc(Cc3ccc(OC)cc3)s2)n1 (racemic) | 18% |  | 40% |  |
| Cc1cc(C)nc(SCC(N)=O)n1 | < 10% |  | < 10% |  |
| CC(=O)Nc1ncc(C)s1 | < 10% |  | < 10% |  |
| O=C(CSc1ncccn1)Nc1ncc(Cc2ccccc2)s1 | 12% |  |  |  |
| Cc1cc(C)nc(SCC(=O)Nc2nnc(Cc3ccc(Br)cc3)s2)n1 | < 10% | 168 µM |  |  |
| Cc1cc(C)nc(SCC(=O)Nc2ncc(Cc3ccc(Cl)cc3)s2)n1 | < 10% | 3.4 µM |  |  |
| O=C(CSc1nnc(-c2ccccc2)c(-c2ccccc2)n1)Nc1nnc(-c2ccccc2)s1 | < 10% | 19.9 µM |  |  |
| Cc1ccc(Cc2cnc(NC(=O)CSc3nc(C)cc(C)n3)s2)cc1 | 16% | 4.72 µM |  |  |
| CCOc1ccc2nc(NC(=O)CSc3nc(C)cc(C)n3)sc2c1 | 16% | 77.8 µM |  |  |
| COc1ccc(Cc2cnc(NC(=O)C(C)Sc3nc(C)cc(C)n3)s2)cc1 (racemic) | 27% | 14.6 µM |  |  |
| Cc1cc(C)nc(SCC(=O)Nc2nnc(Cc3ccccc3)s2)n1 | < 10% |  | 18% |  |
| Cc1cccc(Cc2cnc(NC(=O)CSc3nc(C)cc(C)n3)s2)c1 | 18% | 1.64 µM |  |  |
| Cc1cc(C)nc(SCC(=O)Nc2nnc(C)s2)n1 | < 10% |  | < 10% |  |
| Cc1cc(C)nc(SC(C)C(=O)Nc2ncc(Cc3cccc4ccc(Cl)cc34)s2)n1 (racemic) | < 10% | 0.54 µM |  |  |
| COc1ccc(Cc2cnc(NC(=O)CSc3nc(C)cc(C)n3)s2)cc1 | < 10% |  | 48% |  |
| COc1ccc(Cc2cnc(NC(=O)/C=C/c3ccco3)s2)cc1 | 28% |  | 18% |  |
| CCOc1cccc(Cc2cnc(NC(=O)CSc3nc(C)cc(C)n3)s2)c1 | < 10% | 1.33 µM |  |  |
| Cc1cc(C)nc(SCC(=O)Nc2nnc(Cc3ccc(Cl)cc3)s2)n1 | < 10% | 30.9 µM |  |  |
| O=C(CSc1nc(-c2ccccc2)cc(-c2ccccc2)n1)Nc1ncc(Cc2ccc(Cl)cc2)s1 | 11% |  | 46% |  |
| Cc1cc(C)nc(SCC(=O)Nc2nnc(-c3ccccc3)s2)n1 | < 10% |  | 20% |  |
| CCC(Sc1nc(C)cc(C)n1)C(=O)Nc1ncc(Cc2cccc3ccc(Cl)cc23)s1 (racemic) | < 10% | 0.32 µM |  |  |
| Cc1cc(C)nc(SCC(=O)Nc2ncc(C)s2)n1 | < 10% |  |  | inhibition [6]: 24% |
| Cc1cc(C)nc(SCC(=O)Nc2nc(-c3ccc4ccccc4c3)cs2)n1 | 23% |  | 35% |  |
| Cc1cc(C)nc(SCC(=O)Nc2nnc(C(F)(F)F)s2)n1 | 12% | 503 µM |  |  |
| Cc1cc(C)nc(SC(C)C(=O)Nc2ncc(Cc3ccc(-c4ccccc4)cc3)s2)n1 (racemic) | 14% | 33 µM |  |  |

Continued, in another order:

| inhibition [1] | IC50 [2] | inhibition [3] | Compound | further results |
| --- | --- | --- | --- | --- |
| < 10% | 0.21 µM |  | Cc1cc(C)nc(SCC(=O)Nc2ncc(Cc3cccc4ccc(Br)cc34)s2)n1 |  |
| 17% |  | 48% | CCc1cc(CC)nc(SCC(=O)Nc2ncc(Cc3ccc(OC)cc3)s2)n1 |  |
| < 10% |  | 35% | Cc1cc(O)nc(SCC(=O)Nc2ncc(Cc3cccc4ccccc34)s2)n1 |  |
| 14% |  | 52% | Cc1cc(C)nc(SCC(=O)Nc2ncc(Cc3ccccc3C)s2)n1 |  |
| 17% | 0.42 µM |  | Cc1cc(C)nc(SC(C)C(=O)Nc2ncc(Cc3cccc4ccccc34)s2)n1 (racemic) |  |
| 29% | 164 µM |  | Cc1cc(C)nc(SCC(=O)Nc2ncc(Cc3ccc(-c4ccccc4)cc3)s2)n1 |  |
| 11% |  | < 10% | Cc1ccccc1Cc1cnc(NC(=O)CSc2ncccn2)s1 |  |
| < 10% | > 100 µM |  | Cc1cc(C)nc(SCC(=O)N(C)c2ncc(Cc3cccc4ccccc34)s2)n1 |  |
| 21% | 1.92 µM |  | CC(Sc1ncccn1)C(=O)Nc1ncc(Cc2cccc3ccccc23)s1 (racemic) |  |
| 18% |  | 38% | CCc1cc(CC)nc(SCC(=O)Nc2ncc(Cc3ccc(Cl)cc3)s2)n1 |  |
| < 10% |  | < 10% | CC(=O)Nc1ncc(Cc2cccc3ccccc23)s1 | inhibition [4]: 84% |
| 22% | 127 µM |  | CCCc1cc(O)nc(SCC(=O)Nc2ncc(Cc3cccc4ccccc34)s2)n1 |  |
| 17% | 2.34 µM |  | O=C(CSc1ncccn1)Nc1ncc(Cc2cccc3ccccc23)s1 |  |
| < 10% | 143 µM |  | O=C(CSc1cccc(O)c1)Nc1ncc(Cc2cccc3ccccc23)s1 |  |
| 10% |  | 31% | CCc1cc(CC)nc(SCC(=O)Nc2ncc(Cc3ccc(-c4ccccc4)cc3)s2)n1 |  |
| < 10% | 0.31 µM |  | Cc1cc(C)nc(SCC(=O)Nc2ncc(Cc3c(C)ccc4ccccc34)s2)n1 |  |
| < 10% |  | 48% | CCCCCC(=O)Nc1ncc(Cc2cccc3ccccc23)s1 | inhibition [5]: < 10%; inhibition [4]: 77% |

| inhibition [1] | IC50 [2] | inhibition [3] | Compound | further results |
| --- | --- | --- | --- | --- |
| < 10% |  | < 10% | CCc1cc(CC)nc(SCC(=O)Nc2ncc(Cc3cccc(C)c3)s2)n1 |  |
| < 10% |  | 25% | Nc1cc(N)nc(SCC(=O)Nc2ncc(Cc3cccc4ccccc34)s2)n1 |  |
| < 10% | 15 µM |  | Cc1nc(SCC(=O)Nc2ncc(Cc3cccc4ccccc34)s2)nc(C)c1C |  |
| < 10% | 0.26 µM |  | Cc1cc(C)nc(S[C@@H](C)C(=O)Nc2ncc(Cc3cccc4ccccc34)s2)n1 |  |
| < 10% | 1.89 µM |  | Cc1cc(C)nc(SCC(=O)Nc2nnc(Cc3cccc4ccccc34)s2)n1 |  |
| < 10% |  |  | Cc1cc(C)nc(SCC(=O)Nc2ncc(Cc3ccc4ccccc4c3)s2)n1 |  |
| 35% | 0.54 µM |  | CCC(Sc1nc(C)cc(C)n1)C(=O)Nc1ncc(Cc2cccc3ccccc23)s1 (racemic) |  |
| < 10% | 1.45 µM |  | Cc1ccnc(SCC(=O)Nc2ncc(Cc3cccc4ccccc34)s2)n1 |  |
| < 10% | 33 µM |  | Cc1cc(C)nc(SCC(=O)Nc2ncc(C(=O)Nc3cccc4ccccc34)s2)n1 |  |
| 16% | 207 µM |  | Cc1cc(C)cc(SCC(=O)Nc2ncc(Cc3cccc4ccccc34)s2)c1 |  |
| < 10% |  | 36% | Nc1ccccc1SCC(=O)Nc1ncc(Cc2cccc3ccccc23)s1 |  |
| 20% | 0.48 µM |  | Cc1cc(C)nc(SCC(=O)Nc2ncc(Cc3cccc4cc(Cl)ccc34)s2)n1 |  |
| < 10% |  | < 10% | O=C(CSc1ccc(Cl)cc1)Nc1ncc(Cc2cccc3ccccc23)s1 |  |
| 39% | 289 µM |  | NC(=O)c1ccc[n+](CC(=O)Nc2ncc(Cc3cccc4ccccc34)s2)c1 |  |
| < 10% | 45.6 µM |  | CCc1cc(CC)nc(SCC(=O)Nc2ncc(Cc3cccc4ccccc34)s2)n1 |  |
| < 10% | 9.77 µM |  | Cc1cc(C)nc(S[C@H](C)C(=O)Nc2ncc(Cc3cccc4ccccc34)s2)n1 |  |
